Results published in ChEMBL document CHEMBL1138913, “Synthesis, structure analysis, and antitumor activity of 3,6-disubstituted-1,4-dihydro-1,2,4,5-tetrazine derivatives” (2006).

Tests used:
Assay type in all cases: functional
Bel-7402 [1] = assay: Antiproliferative activity against human BEL-7402 cell line at 0.1 umol/L by SRB method
Method in brief: (§1)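 Growth inhibition of A-549 and BEL-7402 cells was measured in vitro by sulforhodamine B (SRB) staining. Compounds were tested across five tenfold concentrations from 10^-4 to 10^-8 mol/L, and each value is reported as the percent inhibition ratio of cell growth at that concentration.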

HL-60 [2] = assay: Antiproliferative activity against human HL60 cell line at 0.01 umol/L by MTT method
Method in brief: (§2)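 P-388 and HL-60 cells were tested in vitro by MTT assay over five tenfold concentrations from 10^-4 to 10^-8 mol/L. Each value is the percent inhibition ratio of cancer cell growth at that concentration.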

HL-60 [3] = assay: Antiproliferative activity against human HL60 cell line at 0.1 umol/L by MTT method; method in brief: as §2
A549 [4] = assay: Antiproliferative activity against human A549 cell line at 1 umol/L by SRB method; method in brief: as §1
HL-60 [5] = assay: Antiproliferative activity against human HL60 cell line at 1 umol/L by MTT method; method in brief: as §2
A549 [6] = assay: Antiproliferative activity against human A549 cell line at 0.01 umol/L by SRB method; method in brief: as §1
P388 [7] = assay: Antiproliferative activity against mouse P388 cell line at 0.1 umol/L by MTT method; method in brief: as §2
Bel-7402 [8] = assay: Antiproliferative activity against human BEL-7402 cell line at 0.01 umol/L by SRB method; method in brief: as §1
P388 [9] = assay: Antiproliferative activity against mouse P388 cell line at 100 umol/L by MTT method; method in brief: as §2
P388 [10] = assay: Antiproliferative activity against mouse P388 cell line at 10 umol/L by MTT method; method in brief: as §2
Bel-7402 [11] = assay: Antiproliferative activity against human BEL-7402 cell line at 100 umol/L by SRB method; method in brief: as §1
A549 [12] = assay: Antiproliferative activity against human A549 cell line at 100 umol/L by SRB method; method in brief: as §1
A549 [13] = assay: Antiproliferative activity against human A549 cell line at 0.1 umol/L by SRB method; method in brief: as §1
P388 [14] = assay: Antiproliferative activity against mouse P388 cell line at 0.01 umol/L by MTT method; method in brief: as §2
Bel-7402 [15] = assay: Antiproliferative activity against human BEL-7402 cell line at 10 umol/L by SRB method; method in brief: as §1
HL-60 [16] = assay: Antiproliferative activity against human HL60 cell line at 100 umol/L by MTT method; method in brief: as §2
HL-60 [17] = assay: Antiproliferative activity against human HL60 cell line at 10 umol/L by MTT method; method in brief: as §2
A549 [18] = assay: Antiproliferative activity against human A549 cell line at 10 umol/L by SRB method; method in brief: as §1
Bel-7402 [19] = assay: Antiproliferative activity against human BEL-7402 cell line at 1 umol/L by SRB method; method in brief: as §1
P388 [20] = assay: Antiproliferative activity against mouse P388 cell line at 1 umol/L by MTT method; method in brief: as §2

Compound	Activity (Bel-7402 [1]) [%]	Activity (HL-60 [2]) [%]	Activity (HL-60 [3]) [%]	Activity (A549 [4]) [%]	Activity (HL-60 [5]) [%]	Activity (A549 [6]) [%]	Activity (P388 [7]) [%]	Activity (Bel-7402 [8]) [%]	Activity (P388 [9]) [%]	Activity (P388 [10]) [%]	Activity (Bel-7402 [11]) [%]	Activity (A549 [12]) [%]	Activity (A549 [13]) [%]	Activity (P388 [14]) [%]	Activity (Bel-7402 [15]) [%]	Activity (HL-60 [16]) [%]	Activity (HL-60 [17]) [%]	Activity (A549 [18]) [%]	Activity (Bel-7402 [19]) [%]	Activity (P388 [20]) [%]
Cc1cccnc1-c1nnc(-c2ncccc2C)nn1	0	4.2	9.1	0	7	0	0	2.8	34.9	0	93	93.5	0	0	23.8	94.3	96.6	9.8	0	0
Clc1ccc(C2=NN=C(c3ccc(Cl)cc3)NN2)cc1	–	–	–	4.7	–	7.1	19.4	–	65.9	51	–	73.4	0	4.9	–	–	–	2	–	36
Clc1ccc(CC2=NNC(Cc3ccc(Cl)cc3)=NN2)cc1	–	–	–	3	–	7.8	2.9	–	48.8	15.5	–	64.5	10.1	0	–	–	–	17.8	–	4.4
FC(F)(F)c1ccc(-c2nnc(-c3ccc(C(F)(F)F)cc3)nn2)cc1	0	0	1.4	33	5.8	9.7	0	0	40.2	2.5	21.3	51.5	19.5	0	12.6	43.7	7	44.4	0	0
Oc1ccc(Cl)cc1-c1nnc(-c2cc(Cl)ccc2O)nn1	–	–	–	16.4	–	0	88	–	92.5	90.7	–	7.6	0	82.8	–	–	–	62.3	–	91.2
Clc1ccccc1-c1nnc(-c2ccccc2Cl)nn1 [CLOFENTEZINE]	–	–	–	5.6	–	12.6	0	–	0	0	–	8.2	14.6	0	–	–	–	2.8	–	0
Cc1cccnc1C1=NN=C(c2ncccc2C)NN1	0	17.2	2.6	0	2.9	0	0	0	0	0	94.9	2.6	0	0	8.3	96.3	13.6	3.6	0	0
c1ccc(-c2nnc(-c3ccccc3)nn2)cc1	0	0	13.9	20.3	13.9	29.7	0	0	15.5	0	41.7	60.4	27.1	0	7.4	35.1	16.4	9.5	0	0
Clc1ccc(Cc2nnc(Cc3ccc(Cl)cc3)nn2)cc1	0	7.6	21.1	9.3	13.5	0	1.1	6	65.8	57.1	61.2	58.4	8.9	8.7	0	85.4	22.3	29.1	0	13.1
FC(F)(F)c1ccc(C2=NN=C(c3ccc(C(F)(F)F)cc3)NN2)cc1	–	–	–	0	–	0	13.8	–	47.7	36.9	–	70.3	0	9.1	–	–	–	22	–	15.2
Oc1ccc(Cl)cc1C1=NN=C(c2cc(Cl)ccc2O)NN1	–	–	–	0	–	0	0	–	89	0	–	65.3	0	0	–	–	–	80.3	–	0
c1ccc(C2=NNC(c3ccccc3)=NN2)cc1	0	17.2	2.6	5.4	2.9	0	0	0	87.6	69	54	55.8	10.2	0	14.3	82.1	16.1	67.2	0	0
Clc1ccc(-c2nnc(-c3ccc(Cl)cc3)nn2)cc1	0	0	4	29	0	16.1	0	3.4	0	0	27.4	52.3	19.4	0	0.1	66.7	12.2	35.1	0	0
